Experimental data as given in ChEMBL document CHEMBL4390663, “Cationic biaryl 1,2,3-triazolyl peptidomimetic amphiphiles: synthesis, antibacterial evaluation and preliminary mechanism of action studies” (Eur J Med Chem, 2019).
Converted amounts (≈) assume the structure as drawn.

Experiments:
[1] = test system: Enterococcus faecalis; assay: Antibacterial activity against Enterococcus faecalis ATCC 29212 incubated for 24 hrs by CLSI method; assay type: functional; conditions: ATCC 29212, 24 h
[2] = test system: Streptococcus pneumoniae; assay: Antibacterial activity against Streptococcus pneumoniae ATCC 49619 incubated for 24 hrs by CLSI method; assay type: functional; conditions: ATCC 49619, 24 h
In short: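 CLSI broth microdilution in MHB with 2.5% lysed horse blood, 5% CO2, 35 °C, 24 h. Compounds from 5 mg/mL DMSO stocks diluted in water plus double-strength broth; final 0.25–128 μg/mL. […] Triplicate; modal MIC read visually as lowest growth-inhibiting concentration.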

[3] = test system: Escherichia coli; assay: Antibacterial activity against Escherichia coli ATCC 25922 incubated for 18 hrs by CLSI method; assay type: functional; conditions: ATCC 25922, 18 h
In short: (§1)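 Screen run by CO-ADD: mid-log cultures in cation-adjusted MHB, 5 × 10^5 CFU/mL, compounds at up to 32 μg/mL in 1:2 serial dilutions (8 steps), final DMSO ≤0.5%, duplicate. 37 °C for 18 h without shaking; OD600 read against media-only and untreated-bacteria references. MIC = lowest concentration giving ≥80% inhibition; colistin standard.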

[4] = test system: Klebsiella pneumoniae; assay: Antibacterial activity against Klebsiella pneumoniae 700603 incubated for 18 hrs by CLSI method; assay type: functional; conditions: Klebsiella pneumoniae, 700603, 18 h; in short: as §1
[5] = test system: Staphylococcus aureus; assay: Antibacterial activity against methicillin-resistant Staphylococcus aureus NCTC 10442 incubated for 24 hrs by CLSI method; assay type: functional; conditions: NCTC 10442, 24 h
In short: (§2)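 Broth microdilution per CLSI aerobic guidance in Mueller Hinton broth, ambient air, 35 °C for 24 h. DMSO stocks were diluted in water, then serially diluted with double-strength broth inoculum added, for final 0.25–128 μg/mL. […] MIC was read visually as the lowest concentration inhibiting growth; the modal value of triplicates was recorded.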

[6] = test system: Clostridioides difficile; assay: Antibacterial activity against Clostridium difficile ATCC 700057 incubated for 48 hrs by CLSI method; assay type: functional; conditions: ATCC 700057, 48 h
In short: (§3)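 Broth microdilution per CLSI anaerobe method in pre-reduced (2-4 h) Brucella broth with haemin and vitamin K, 35 °C anaerobically for 48 h. Compounds from 5 mg/mL DMSO stocks, twofold dilutions in water mixed with double-strength broth; final 0.25–128 μg/mL. […] Triplicate; modal MIC read visually as lowest concentration inhibiting growth.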

[7] = test system: Pseudomonas aeruginosa; assay: Antimicrobial activity against Pseudomonas aeruginosa ATCC 27853 incubated for 18 hrs by CLSI method; assay type: functional; conditions: ATCC 27853, 18 h; in short: as §1
[8] = test system: Staphylococcus aureus; assay: Antimicrobial activity against Staphylococcus aureus ATCC 29213 incubated for 24 hrs by CLSI method; assay type: functional; conditions: ATCC 29213, 24 h; in short: as §2
[9] = Cytotoxicity against human HEK293 cells assessed as reduction in cell growth incubated for 20 hrs by resazurin dye-based fluorometric assay
In short: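 HEK293 cells, 5000 per well in DMEM + 10% FBS, exposed to compounds (top 32 μg/mL, 1:2 serial dilution ×8, ≤0.5% DMSO, duplicate) for 20 h at 37 °C, 5% CO2. Resazurin added (2.3 μg/mL final), 3 h further; fluorescence ex 560/em 590 nm. CC50 from sigmoidal dose-response fit against log concentration; tamoxifen standard.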

[10] = test system: Clostridioides difficile; assay: Antibacterial activity against Clostridium difficile NSW132 RT027 incubated for 48 hrs by CLSI method; assay type: functional; conditions: NSW132 RT027, 48 h; in short: as §3
[11] = test system: Acinetobacter baumannii; assay: Antimicrobial activity against Acinetobacter baumannii ATCC 19606 incubated for 18 hrs by CLSI method; assay type: functional; conditions: ATCC 19606 = CIP 70.34 = JCM 6841, 18 h; in short: as §1
[12] = test system: Staphylococcus aureus; assay: Antimicrobial activity against Staphylococcus aureus ATCC 43300 incubated for 18 hrs by CLSI method; assay type: functional; conditions: ATCC 43300, 18 h
[13] = test system: Enterococcus faecalis; assay: Antimicrobial activity against vancomycin-resistant Enterococcus faecalis clinical isolate incubated for 18 hrs by CLSI method; assay type: functional
[14] = test system: Staphylococcus aureus; assay: Antimicrobial activity against glycopeptide intermediate susceptible Staphylococcus aureus NRS17 incubated for 18 hrs by CLSI method; assay type: functional; conditions: NRS17, 18 h
[15] = test system: Staphylococcus aureus; assay: Antimicrobial activity against glycopeptide intermediate susceptible/methicillin-resistant Staphylococcus aureus NRS1 incubated for 18 hrs by CLSI method; assay type: functional; conditions: NRS1, 18 h
[16] = test system: Streptococcus pneumoniae; assay: Antibacterial activity against MDR Streptococcus pneumoniae ATCC 700677 incubated for 18 hrs by CLSI method; assay type: functional; conditions: ATCC 700677, 18 h
[17] = Haemolytic activity in sheep erythrocytes at 50 ug/ml incubated for 2 hrs under shaking condition relative to control; assay type: ADME, cell-based, Ovis aries, Erythrocyte; conditions: read-out: Activity
In short: (§4)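 Compounds in PBS mixed with washed sheep erythrocytes (2% final) at 5 or 50 μg/mL, rocked 2 h at 37 °C, centrifuged; supernatant absorbance at 540 nm. PBS-only value subtracted, then expressed relative to water lysis (100%). Triplicate, means reported.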

[18] = Haemolytic activity in sheep erythrocytes at 5 ug/ml incubated for 2 hrs under shaking condition relative to control; assay type: ADME, cell-based, Ovis aries, Erythrocyte; conditions: read-out: Activity; in short: as §4

Question: With `CC(C)CCOc1ccccc1-c1ccccc1OCc1cn(C[C@@H](CCCNC(=N)N)NC(=O)Cc2ccccc2)nn1.Cl` as the compound, how does the MIC [1] read?
Answer: 16 µg/mL

Question: And the MIC [2]?
Answer: 16 µg/mL

Question: And the MIC [3]?
Answer: > 32 µg/mL

Question: What about the MIC [4] of the same compound?
Answer: > 32 µg/mL

Question: What about the MIC [5] of the same compound?
Answer: 16 µg/mL

Question: And the MIC [6]?
Answer: 64 µg/mL

Question: And the MIC [7]?
Answer: > 32 µg/mL

Question: And the MIC [8]?
Answer: 16 µg/mL

Question: And the CC50 at 20 h [9]?
Answer: 29 µg/mL

Question: And the MIC [10]?
Answer: 16 µg/mL

Question: And the MIC [11]?
Answer: > 32 µg/mL

Question: And the MIC [12]?
Answer: 16 µg/mL

Question: Which MIC [1] does the source give for `CC(C)CCOc1ccc2ccccc2c1-c1c(OCc2cn(C[C@@H](CCCCN)NC(=O)Cc3ccccc3)nn2)ccc2ccccc12.Cl` here?
Answer: 8 µg/mL

Question: And the MIC [2]?
Answer: 32 µg/mL

Question: And the MIC [3]?
Answer: > 32 µg/mL

Question: And the MIC [4]?
Answer: > 32 µg/mL

Question: What about the MIC [5] of the same compound?
Answer: 8 µg/mL

Question: And the MIC [6]?
Answer: 16 µg/mL

Question: What about the MIC [7] of the same compound?
Answer: > 32 µg/mL

Question: What about the MIC [8] of the same compound?
Answer: 8 µg/mL

Question: What about the CC50 at 20 h [9] of the same compound?
Answer: 8.6 µg/mL

Question: What about the MIC [10] of the same compound?
Answer: 32 µg/mL

Question: And the MIC [11]?
Answer: > 32 µg/mL

Question: What about the MIC [12] of the same compound?
Answer: 8 µg/mL

Question: Which results are given for `CC(C)CCOc1ccccc1-c1ccccc1OCc1cn(C[C@@H](CCCCN)NC(=O)[C@@H](CCCNC(=N)N)n2cc(CCc3ccccc3)nn2)nn1.Cl.Cl`?
Answer: MIC [1]: 8 µg/mL; MIC [2]: 8 µg/mL; MIC [3]: 8 µg/mL; MIC [4]: 16 µg/mL; MIC [5]: 4 µg/mL; MIC [6]: 8 µg/mL; MIC [7]: 8 µg/mL; MIC [8]: 4 µg/mL; CC50 at 20 h [9]: > 32 µg/mL; MIC [10]: 8 µg/mL; MIC [11]: 16 µg/mL; MIC [12]: 2 µg/mL

Question: What does the source list for `CN[C@H](CC(C)C)C(=O)N[C@H]1C(=O)N[C@@H](CC(N)=O)C(=O)N[C@H]2C(=O)N[C@H]3C(=O)N[C@H](C(=O)N[C@H](C(=O)O)c4cc(O)cc(O)c4-c4cc3ccc4O)[C@H](O)c3ccc(c(Cl)c3)Oc3cc2cc(c3O[C@@H]2O[C@H](CO)[C@@H](O)[C@H](O)[C@H]2O[C@H]2C[C@](C)(N)[C@H](O)[C@H](C)O2)Oc2ccc(cc2Cl)[C@H]1O` [VANCOMYCIN]?
Answer: MIC [13]: > 32 µg/mL; MIC [14]: 8 µg/mL (≈ 5.52 µM); MIC [2]: 1 µg/mL (≈ 0.69 µM); MIC [15]: 8 µg/mL (≈ 5.52 µM); MIC [6]: 0.5 µg/mL (≈ 0.345 µM); MIC [16]: 1 to 2 µg/mL (≈ 0.69 to 1.38 µM); MIC [10]: 0.5 µg/mL (≈ 0.345 µM)

Question: For `CC(C)CCOc1ccc2ccccc2c1-c1c(OCc2cn(C[C@@H](CCCCN)NC(=O)[C@@H](CCCNC(=N)N)n3cc(CC4CCCCC4)nn3)nn2)ccc2ccccc12.Cl.Cl`, which MIC [1] is on record?
Answer: 4 µg/mL

Question: And the MIC [2]?
Answer: 4 µg/mL

Question: And the hemolysis at 2 h, 50 ug/ml [17]?
Answer: 88.8%

Question: What about the MIC [3] of the same compound?
Answer: 32 µg/mL

Question: What about the MIC [4] of the same compound?
Answer: > 32 µg/mL

Question: What about the MIC [5] of the same compound?
Answer: 4 µg/mL

Question: What about the MIC [6] of the same compound?
Answer: 8 µg/mL

Question: What about the hemolysis at 2 h, 5 ug/ml [18] of the same compound?
Answer: 1.6%

Question: What about the MIC [7] of the same compound?
Answer: 32 µg/mL

Question: What about the MIC [8] of the same compound?
Answer: 4 µg/mL

Question: What about the CC50 at 20 h [9] of the same compound?
Answer: > 32 µg/mL

Question: And the MIC [10]?
Answer: 16 µg/mL

Question: And the MIC [11]?
Answer: 16 µg/mL

Question: And the MIC [12]?
Answer: 2 µg/mL

Question: With `CC(C)CCOc1ccccc1-c1ccccc1OCc1cn(C[C@@H](CCCCN)NC(=O)[C@@H](CCCNC(=N)N)n2cc(C3CCCCC3)nn2)nn1.Cl.Cl` as the compound, how does the MIC [1] read?
Answer: 8 µg/mL

Question: And the MIC [2]?
Answer: 4 µg/mL

Question: And the hemolysis at 2 h, 50 ug/ml [17]?
Answer: 22.9%

Question: And the MIC [3]?
Answer: 8 µg/mL

Question: And the MIC [4]?
Answer: 16 µg/mL

Question: What about the MIC [5] of the same compound?
Answer: 4 µg/mL

Question: And the MIC [6]?
Answer: 4 µg/mL

Question: And the hemolysis at 2 h, 5 ug/ml [18]?
Answer: 1.9%

Question: What about the MIC [7] of the same compound?
Answer: 8 µg/mL

Question: And the MIC [8]?
Answer: 8 µg/mL

Question: What about the CC50 at 20 h [9] of the same compound?
Answer: 14.2 µg/mL

Question: What about the MIC [10] of the same compound?
Answer: 8 µg/mL

Question: What about the MIC [11] of the same compound?
Answer: 16 µg/mL

Question: What about the MIC [12] of the same compound?
Answer: 4 µg/mL

Question: What does the source list for `CC(C)CCOc1ccccc1-c1ccccc1OCc1cn(C[C@@H](CCCCN)NC(=O)OCc2ccccc2)nn1.Cl`?
Answer: MIC [1]: 16 µg/mL; MIC [2]: 32 µg/mL; MIC [3]: 32 µg/mL; MIC [4]: > 32 µg/mL; MIC [5]: 16 µg/mL; MIC [6]: 8 µg/mL; MIC [7]: 32 µg/mL; MIC [8]: 16 µg/mL; CC50 at 20 h [9]: 4.7 µg/mL; MIC [10]: 32 µg/mL; MIC [11]: 32 µg/mL; MIC [12]: 16 µg/mL
